# T cruzi repl: blocks replication of Trypanosoma cruzi | T. cruzi beta-gal in NIH3T3, luminescence, 90 h | inhibition, % (test concentration not listed) | 300,000 tested, 1.4% active;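 active means mean inhibition across valid replicates above about 55%, limit read from the data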;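 further: signal also drops with host cell toxicity which is not excluded here; 0% = plate median of DMSO wells and 100% = zero luminescence signal; higher percent means less beta-gal luminescence so fewer parasites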
#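 compound dosing = single 50 nL compound addition per well in DMSO | material = NIH/3T3 host cells with β-galactosidase reporter T. cruzi | input = 5,000 host fibroblasts per well | timing = ≥90 h infection period, 3 h prior cell attachment | read-out basis = percent inhibition of parasite-derived β-gal signal | detection = GalScreen β-gal luminescence, detergent lysis, 60 min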
# Mdm2 MdmX PPI: human Mdm2/MdmX binding inhibition; SaOS-2 split-luciferase Mdm2/MdmX complementation, luminescence; 330,000 tested, 3% active; AID 485346; inhibition, % at 8 µM; O15151+Q00987;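 active means inhibition of at least 50% at 8 µM in the primary screen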
# Target sequence (O15151 whole entry, looked up): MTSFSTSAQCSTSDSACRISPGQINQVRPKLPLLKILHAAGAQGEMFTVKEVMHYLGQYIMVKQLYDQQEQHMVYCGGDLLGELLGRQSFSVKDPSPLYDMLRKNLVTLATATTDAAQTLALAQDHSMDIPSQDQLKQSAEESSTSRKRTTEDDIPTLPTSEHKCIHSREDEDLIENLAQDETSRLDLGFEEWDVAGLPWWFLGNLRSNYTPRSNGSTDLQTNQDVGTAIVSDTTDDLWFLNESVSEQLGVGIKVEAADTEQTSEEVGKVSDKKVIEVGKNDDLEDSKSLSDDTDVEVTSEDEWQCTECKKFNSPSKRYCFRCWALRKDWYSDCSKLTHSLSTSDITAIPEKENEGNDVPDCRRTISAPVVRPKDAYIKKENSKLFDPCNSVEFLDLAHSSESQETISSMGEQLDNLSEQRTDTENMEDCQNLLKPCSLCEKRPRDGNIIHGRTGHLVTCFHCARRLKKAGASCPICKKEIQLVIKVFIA
# Target sequence (Q00987 whole entry, looked up): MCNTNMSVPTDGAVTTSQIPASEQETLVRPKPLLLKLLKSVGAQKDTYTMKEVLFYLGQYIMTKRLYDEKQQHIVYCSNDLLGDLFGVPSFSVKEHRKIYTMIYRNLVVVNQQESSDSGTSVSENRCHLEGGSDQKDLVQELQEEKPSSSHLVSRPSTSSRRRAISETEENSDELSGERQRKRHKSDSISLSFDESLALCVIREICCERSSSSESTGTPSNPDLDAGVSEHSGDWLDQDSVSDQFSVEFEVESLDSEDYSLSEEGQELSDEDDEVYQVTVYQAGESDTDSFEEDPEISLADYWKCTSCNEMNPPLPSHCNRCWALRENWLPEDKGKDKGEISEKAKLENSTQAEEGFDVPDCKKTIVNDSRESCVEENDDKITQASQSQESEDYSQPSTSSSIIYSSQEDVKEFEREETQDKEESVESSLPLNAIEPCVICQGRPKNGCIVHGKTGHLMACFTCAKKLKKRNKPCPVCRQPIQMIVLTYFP
# Beta apoptosis: blocks beta cell apoptosis. protection from apoptosis, % (no concentration beside the values). INS-1E cytokine-induced death, ATP luminescence, 48 h; percent of positive-control rescue, neutral wells zero. AID 435005. 300,000 tested, 0.8% active;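 active means Every replicate reaches about 75%, or at least half do and their mean reaches it too, limit read from the data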;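 further: 0% = cytokine-treated negative control wells and 100% = positive control rescue; higher means more ATP so stronger rescue from cytokine killing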
# Lmaj promast: reduces viability of Leishmania major promastigotes | inhibition, % at 10 µM | 200,000 tested, 9% active | resazurin fluorescence viability; in the data active means inhibition above about 50%;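 further: promastigotes grown with compound for 44 hours at 28 °C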
# SKKanGAS inh: blocks kanamycin growth of S. pyogenes SKKanGAS strain. BacTiter-Glo, 6 h. inhibition, % at 7.5 µM. 300,000 tested, 1.3% active. AID 1662;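 active means mean replicate score, as percent of positive control median, at least 50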;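 further: strain carries kanamycin resistance gene driven by streptokinase promoter and grows in 40 µg/ml kanamycin; loss of luminescence reflects streptokinase promoter inhibition or plain growth inhibition; 0% = median of DMSO wells and 100% = positive control at its reference dose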
# CSC inhib: blocks cancer stem cells. cancer stem cell-like cells viability, luminescence. inhibition, % at 7.5 µM. 300,000 tested, 1.1% active; in the data active means inhibition above about 75%; tested in HMLE shEcad cells
# The depositor's hits bear a star; ? = inconclusive; · = not tested or not shown. Hits are enriched below; roughly 9.4% of the tested compounds scored in any of these assays.
SMILES,T cruzi repl,Mdm2 MdmX PPI,Beta apoptosis,Lmaj promast,SKKanGAS inh,CSC inhib
Cc1cc2oc(=O)cc(CN3CCN(S(=O)(=O)c4cccs4)CC3)c2cc1C,33,15,15,81*,-1,-6
Cc1onc(-c2ccccc2)c1C(=O)Nc1nnc(C(C)(C)C)s1,-10,4,-5,·,1,-2
CCC(C)n1ncn(-c2ccc(N3CCN(c4ccc(OC)cc4)CC3)cc2)c1=O (stereo not given),-8,21,8,26,-2,-5
O=C(O)C1C2CCC(C2)C1C(=O)NCCc1cccc(Cl)c1 (stereo not given),-17,24,-6,·,-2,-12
Cc1cccc(COC(=O)Nc2ccc(NC(=O)c3ccccc3Cl)cc2)c1,-1,6,-15,·,7,14
Cc1ccc(N/N=C/c2cccnc2)cc1,7,-34,-3,76*,1,?
Cc1cccc(C(=O)NNC(=O)C2CCN(C(=O)OC(C)(C)C)CC2)c1,-4,18,-4,·,6,-11
N=c1sccn1CC(=O)Nc1cc(Cl)ccc1Oc1ccccc1,-5,43,9,100*,7,0
Cc1ccc(C(=O)N(CCc2ccccc2)Cc2ccccc2)cc1S(=O)(=O)N1CCCCC1,40,33,7,·,-3,19
CCOC(=O)c1[nH]c2ccc(OC)cc2c1NC(=O)CN1CCN(c2ccccn2)CC1,17,-16,4,16,29,-6
CSc1ccc(-c2nc(CN3CCCCC3c3cccnc3)c(C)o2)cc1 (stereo not given),49,12,-2,51*,6,-5
Clc1cccc(-c2nc(NCCCN3CCOCC3)c3ccccc3n2)c1,8,9,-2,80*,14,91*
O=C(CSc1c(F)c(F)cc(F)c1F)Nc1ccc(C2SCCS2)cc1,-20,23,-3,·,3,6
Cc1ccc(S(=O)(=O)N2CCN(C(=O)CCC(=O)Nc3ccc(F)cc3F)CC2)cc1,·,-4,1,·,·,-23
COc1ccc(-c2sc3cc(OC)c(OC)cc3c2C#CC2(O)CCCCC2)cc1,·,34,2,·,·,125*
O=C(CCNc1cccc(C(F)(F)F)c1)c1ccco1,16,-13,-21,85*,-5,-7
CCOC(=O)C1CCN(Cc2nnc(-c3ccccc3C)o2)CC1,-6,-21,-2,·,-4,10
COc1ccc(N2CCN(C(=O)COC(=O)c3ccc(CSC)o3)CC2)cc1,·,-10,·,·,·,·
CN1CCN(c2ccc([N+](=O)[O-])cc2/C=N/NC(=O)c2ccc(F)cc2)CC1,26,·,·,11,0,·
O=C(CCNS(=O)(=O)c1ccccc1)NNC(=O)COc1ccccc1F,·,-12,-5,·,·,-1
Cn1nnc2cc(C(=O)Nc3ccc4ccccc4c3)ccc21,-4,-134,-4,-7,-3,2
Cc1ccc(/C=N\Nc2nc3ccc(Cl)cc3[nH]2)o1,21,-24,22,99*,44,-2
COc1ccc(CN(C)CC(=O)Nc2ccc(Cl)cc2F)c(OC)c1,3,4,3,·,-6,-14
Cc1ccc(S(=O)(=O)Nc2cc3c(C(=O)Nc4ccccc4)c(C)oc3c3ccccc23)cc1,23,19,·,61*,10,1
COc1ccccc1OCC(=O)OCC(=O)Nc1sccc1C(N)=O,-6,10,-1,53*,-7,2
SMILES,T cruzi repl,Mdm2 MdmX PPI,Beta apoptosis,Lmaj promast,SKKanGAS inh,CSC inhib
CCOC(=O)c1c(CN(CC)CC)n(C)c2cc(Br)c(O)cc12,3,-18,1,·,-6,-6
COCC(C)n1c(SCc2ccc(OC)c(F)c2)nc2ccccc2c1=O (stereo not given),59*,·,·,100*,20,·
O=C(Cn1cc(C(F)(F)F)ccc1=O)N/N=C/c1cccc(Cl)c1Cl,6,-8,8,75*,1,7
COc1ccccc1N1CCN(C(=O)C(Sc2ccccc2)c2ccccc2)CC1 (stereo not given),3,38,-1,81*,3,-16
O=[N+]([O-])c1cc([N+](=O)[O-])c2oc(-c3ccccc3)c(Br)c2c1O,-1,·,·,·,69*,·
COc1ccccc1CNC(=O)COC(=O)COc1ccccc1F,·,-42,2,·,·,11
CC(C)c1ccc(N(CC(=O)NCc2ccc(F)cc2)C(=O)c2csnn2)cc1,3,19,2,5,21,11
O=C(Cn1cncc1-c1ccc([N+](=O)[O-])cc1)Nc1ccccc1F,0,-26,-3,52*,-8,-11
CC(C)OCCCN1C(=O)c2[nH]nc(-c3ccccc3O)c2C1c1cccc(Cl)c1 (stereo not given),6,34,12,70*,6,21
CCOc1ccc(C(=O)O/N=C(\N)c2ccccn2)cc1OCC,2,48,-5,·,-7,-11
COc1ccccc1CNC(=O)C(C)c1ccc([N+](=O)[O-])cc1 (stereo not given),12,-11,2,-1,4,·
C[C@@H](C(=O)N1CCN(Cc2ccc3c(c2)OCO3)CC1)n1nnc2ccccc2c1=O,-16,17,-2,·,-6,4
O=C(CN1CCc2ccccc21)Nc1ccc2c(c1)OCCCO2,·,-4,-3,·,·,9
CC(=O)c1ccc(OCC(=O)c2ccc(-c3ccccc3)cc2)cc1,-11,6,0,60*,-9,41
Cc1ccsc1CNS(=O)(=O)c1ccc(F)cc1,-7,-16,-4,·,8,7
O=c1cc(Nc2ccc3c(c2)OCO3)[nH]c(=O)n1-c1ccc(Br)cc1,46,10,6,99*,5,4
CCN(CC(=O)Nc1ccc(C)c(S(=O)(=O)N2CCOCC2)c1)Cc1ccccc1,-6,2,·,·,-2,-11
CC1CCC(NC(=O)CN2C(=O)NC3(CCCCCC3)C2=O)CC1 (stereo not given),·,-9,4,·,·,0
CC(=O)Nc1nc2ccccc2n1CCOc1ccccc1Cl,38,49,30,99*,19,31
CC(SC1=NCCS1)C(=O)Nc1nnc(-c2ccc(F)cc2)s1 (stereo not given),-28,-19,-1,4,0,31
